Assay results: ChEMBL document CHEMBL1139480, “Urotensin-II receptor ligands. From agonist to antagonist activity” (J Med Chem, 2005)
Activity calls are given as the source filed them. No cut-off for these calls is given here.

Legend:
Rattus norvegicus [1] = species on record: Rattus norvegicus; assay: Maximum contractile response of thoracic aorta in albino Wistar rat in the presence of human urotensin 2 after 30 min; type: functional; conditions: 0.5 h
In short: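 Thoracic aorta from male albino Wistar rats (275–350 g), decapitated under ether anesthesia, was cut into paired strips in oxygenated Krebs–Henseleit and recorded isotonically under 5 mN load. The control strip received cumulative hU-II. The test strip received the antagonist for 30 min, then cumulative hU-II. KCl 80 mM at the end gave the maximal contraction. pK_B = log(dose ratio − 1) − log[antagonist], slope assumed −1.0, averaged over individual values. Competition was checked by Schild plot.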

Rattus norvegicus [2] = species on record: Rattus norvegicus; assay: Maximum contractile response of thoracic aorta in albino Wistar rat after 30 min; type: functional; conditions: for EC50: 0.5 h
Urotensin-2 receptor [3] = target: T1, Urotensin-2 receptor (Homo sapiens, UniProt Q9UKP6); assay: Displacement of [125I]urotensin 2 from human UT receptor expressed in CHO-K1 cells; type: cell-based
T1 sequence (Q9UKP6 whole entry): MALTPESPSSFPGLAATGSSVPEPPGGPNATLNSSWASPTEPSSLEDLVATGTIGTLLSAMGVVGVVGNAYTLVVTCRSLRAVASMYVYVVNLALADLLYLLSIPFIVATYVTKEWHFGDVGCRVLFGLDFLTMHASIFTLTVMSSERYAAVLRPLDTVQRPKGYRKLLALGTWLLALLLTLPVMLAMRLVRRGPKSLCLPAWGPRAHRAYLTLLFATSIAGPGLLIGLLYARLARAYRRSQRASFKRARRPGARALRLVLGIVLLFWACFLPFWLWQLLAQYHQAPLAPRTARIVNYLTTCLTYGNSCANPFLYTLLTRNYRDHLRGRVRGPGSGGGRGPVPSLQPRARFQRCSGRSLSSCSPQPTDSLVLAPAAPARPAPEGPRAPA

Urotensin-2 receptor [4] = target: T2, Urotensin-2 receptor (Rattus norvegicus, UniProt P49684); assay: Antagonist activity at rat UT receptor; type: functional; conditions: read-out: pA2 (converted)
T2 sequence (P49684 whole entry): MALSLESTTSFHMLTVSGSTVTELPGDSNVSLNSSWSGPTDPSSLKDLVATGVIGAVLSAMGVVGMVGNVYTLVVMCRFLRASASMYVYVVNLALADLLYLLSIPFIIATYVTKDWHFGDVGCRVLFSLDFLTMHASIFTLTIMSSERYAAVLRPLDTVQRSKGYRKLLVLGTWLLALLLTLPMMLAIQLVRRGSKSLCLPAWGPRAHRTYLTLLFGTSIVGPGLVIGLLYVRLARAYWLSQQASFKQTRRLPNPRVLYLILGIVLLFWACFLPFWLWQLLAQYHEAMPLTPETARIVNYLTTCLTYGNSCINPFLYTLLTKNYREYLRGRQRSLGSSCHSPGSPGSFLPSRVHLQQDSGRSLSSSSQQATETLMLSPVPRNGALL
In short: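 The control strip received cumulative hU-II. The test strip received the antagonist for 30 min, then cumulative hU-II. KCl 80 mM at the end gave the maximal contraction. pK_B = log(dose ratio − 1) − log[antagonist], slope assumed −1.0, averaged over individual values. Competition was checked by Schild plot.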

Row | Ki (Urotensin-2 receptor [3]) | Structure (SMILES) | Emax (Rattus norvegicus [1]) [%] | also measured
1 | – | CC(C)[C@H](NC(=O)[C@@H]1CSSC[C@H](NC(=O)[C@@H](N)CC(=O)O)C(=O)N[C@@H](Cc2ccccc2)C(=O)N[C@@H](Cc2c[nH]c3ccccc23)C(=O)N[C@@H](CCCN)C(=O)N[C@@H](Cc2ccc(O)cc2)C(=O)N1)C(=O)O [listing 1 of 2 here] | 36 | –
2 | – | CC(C)[C@H](NC(=O)[C@@H]1CSSC(C)(C)[C@H](NC(=O)[C@@H](N)CC(=O)O)C(=O)N[C@@H](Cc2ccccc2)C(=O)N[C@H](Cc2c[nH]c3ccccc23)C(=O)N[C@H](CCCN)C(=O)N[C@@H](Cc2ccc(O)cc2)C(=O)N1)C(=O)O [listing 1 of 2 here] | 25 | –
3 | – | CC(C)[C@H](NC(=O)[C@@H]1CSSC(C)(C)[C@H](NC(=O)[C@@H](N)CC(=O)O)C(=O)N[C@@H](Cc2ccccc2)C(=O)N[C@H](Cc2c[nH]c3ccccc23)C(=O)N[C@@H](CCCCN)C(=O)N[C@@H](Cc2ccc(O)cc2)C(=O)N1)C(=O)O [listing 1 of 2 here] | 33 | –
4 | – | CC(C)[C@H](NC(=O)[C@@H]1CSSC(C)(C)[C@@H](NC(=O)[C@@H](N)CC(=O)O)C(=O)N[C@@H](Cc2ccccc2)C(=O)N[C@@H](Cc2c[nH]c3ccccc23)C(=O)N[C@@H](CCCN)C(=O)N[C@@H](Cc2ccc(O)cc2)C(=O)N1)C(=O)O | – | Activity (Rattus norvegicus [2]; filed as partial agonist): Partial agonist
5 | – | CC(C)[C@H](NC(=O)[C@@H]1CSSC(C)(C)[C@@H](NC(=O)[C@@H](N)CC(=O)O)C(=O)N[C@@H](Cc2ccccc2)C(=O)N[C@H](Cc2c[nH]c3ccccc23)C(=O)N[C@H](CCCN)C(=O)N[C@@H](Cc2ccc(O)cc2)C(=O)N1)C(=O)O | – | Activity (Rattus norvegicus [2]; filed as partial agonist): Partial agonist
6 | – | CC(C)[C@H](NC(=O)[C@@H]1CSSC[C@H](NC(=O)[C@H](CC(=O)O)NC(=O)[C@@H]2CCCN2C(=O)[C@@H](NC(=O)[C@@H](N)CCC(=O)O)[C@@H](C)O)C(=O)N[C@@H](Cc2ccccc2)C(=O)N[C@@H](Cc2c[nH]c3ccccc23)C(=O)N[C@@H](CCCCN)C(=O)N[C@@H](Cc2ccc(O)cc2)C(=O)N1)C(=O)O [HUMAN UROTENSIN II] | 100 | EC50 (Rattus norvegicus [2]): 5.01 nM
7 | 1.26 nM (antagonist) | CC(C)[C@H](NC(=O)[C@@H]1CSSC[C@H](NC(=O)[C@@H](N)CC(=O)O)C(=O)N[C@@H](Cc2ccccc2)C(=O)N[C@H](Cc2c[nH]c3ccccc23)C(=O)N[C@@H](CCCCN)C(=O)N[C@@H](Cc2ccc(O)cc2)C(=O)N1)C(=O)O [listing 1 of 2 here] | – | EC50 (Rattus norvegicus [2]): 63.1 nM
8 | – | CC(C)[C@H](NC(=O)[C@@H]1CSSC[C@@H](NC(=O)[C@@H](N)CC(=O)O)C(=O)N[C@@H](Cc2ccccc2)C(=O)N[C@@H](Cc2c[nH]c3ccccc23)C(=O)N[C@@H](CCCN)C(=O)N[C@@H](Cc2ccc(O)cc2)C(=O)N1)C(=O)O | – | Activity (Rattus norvegicus [2]; filed as partial agonist): Partial agonist
9 | 398 nM (antagonist) | CC(C)[C@H](NC(=O)[C@@H]1CSSC(C)(C)[C@H](NC(=O)[C@@H](N)CC(=O)O)C(=O)N[C@@H](Cc2ccccc2)C(=O)N[C@H](Cc2c[nH]c3ccccc23)C(=O)N[C@H](CCCN)C(=O)N[C@@H](Cc2ccc(O)cc2)C(=O)N1)C(=O)O [listing 2 of 2 here] | – | –
10 | – | CC(C)[C@H](NC(=O)[C@@H]1CSSC[C@H](NC(=O)[C@@H](N)CC(=O)O)C(=O)N[C@@H](Cc2ccccc2)C(=O)N[C@H](Cc2c[nH]c3ccccc23)C(=O)N[C@@H](CCCCN)C(=O)N[C@@H](Cc2ccc(O)cc2)C(=O)N1)C(=O)O [listing 2 of 2 here] | 42 | –
11 | – | CC(C)[C@H](NC(=O)[C@@H]1CSSC(C)(C)[C@@H](NC(=O)[C@@H](N)CC(=O)O)C(=O)N[C@@H](Cc2ccccc2)C(=O)N[C@H](Cc2c[nH]c3ccccc23)C(=O)N[C@@H](CCCN)C(=O)N[C@@H](Cc2ccc(O)cc2)C(=O)N1)C(=O)O | – | Activity (Rattus norvegicus [2]): inactive
12 | – | CC(C)[C@H](NC(=O)[C@@H]1CSSC(C)(C)[C@H](NC(=O)[C@@H](N)CC(=O)O)C(=O)N[C@@H](Cc2ccccc2)C(=O)N[C@@H](Cc2c[nH]c3ccccc23)C(=O)N[C@@H](CCCCN)C(=O)N[C@@H](Cc2ccc(O)cc2)C(=O)N1)C(=O)O [listing 1 of 2 here] | 97 | –
13 | – | CC(C)[C@H](NC(=O)[C@@H]1CSSC[C@H](NC(=O)[C@@H](N)CC(=O)O)C(=O)N[C@@H](Cc2ccccc2)C(=O)N[C@@H](Cc2c[nH]c3ccccc23)C(=O)N[C@@H](CCCCN)C(=O)N[C@@H](Cc2ccc(O)cc2)C(=O)N1)C(=O)O [listing 1 of 2 here] | 100 | –
14 | – | CC(C)[C@H](NC(=O)[C@@H]1CSSC[C@H](NC(=O)[C@@H](N)CC(=O)O)C(=O)N[C@@H](Cc2ccccc2)C(=O)N[C@@H](Cc2c[nH]c3ccccc23)C(=O)N[C@@H](CCCCN)C(=O)N[C@@H](Cc2ccc(O)cc2)C(=O)N1)C(=O)O [listing 2 of 2 here] | – | EC50 (Rattus norvegicus [2]): 2.51 nM
15 | 1.26 nM (antagonist) | CC(C)[C@H](NC(=O)[C@@H]1CSSC(C)(C)[C@H](NC(=O)[C@@H](N)CC(=O)O)C(=O)N[C@@H](Cc2ccccc2)C(=O)N[C@H](Cc2c[nH]c3ccccc23)C(=O)N[C@@H](CCCCN)C(=O)N[C@@H](Cc2ccc(O)cc2)C(=O)N1)C(=O)O [listing 2 of 2 here] | – | EC50 (Rattus norvegicus [2]): 63.1 nM
16 | 2000 nM (antagonist) | CC(C)[C@H](NC(=O)[C@@H]1CSSC(C)(C)[C@H](NC(=O)[C@@H](N)CC(=O)O)C(=O)N[C@@H](Cc2ccccc2)C(=O)N[C@H](Cc2c[nH]c3ccccc23)C(=O)N[C@@H](CCCN)C(=O)N[C@@H](Cc2ccc(O)cc2)C(=O)N1)C(=O)O | – | Activity (Rattus norvegicus [2]): inactive
17 | – | CC(C)[C@H](NC(=O)[C@@H]1CSSC[C@@H](NC(=O)[C@@H](N)CC(=O)O)C(=O)N[C@@H](Cc2ccccc2)C(=O)N[C@H](Cc2c[nH]c3ccccc23)C(=O)N[C@@H](CCCN)C(=O)N[C@@H](Cc2ccc(O)cc2)C(=O)N1)C(=O)O | – | Activity (Rattus norvegicus [2]): inactive
18 | 12.6 nM (antagonist) | CC(C)[C@H](NC(=O)[C@@H]1CSSC[C@H](NC(=O)[C@@H](N)CC(=O)O)C(=O)N[C@@H](Cc2ccccc2)C(=O)N[C@H](Cc2c[nH]c3ccccc23)C(=O)N[C@@H](CCCN)C(=O)N[C@@H](Cc2ccc(O)cc2)C(=O)N1)C(=O)O | – | Kb (Urotensin-2 receptor [4]): 10 nM (antagonist)
19 | – | CC(C)[C@H](NC(=O)[C@@H]1CSSC(C)(C)[C@H](NC(=O)[C@@H](N)CC(=O)O)C(=O)N[C@@H](Cc2ccccc2)C(=O)N[C@@H](Cc2c[nH]c3ccccc23)C(=O)N[C@@H](CCCCN)C(=O)N[C@@H](Cc2ccc(O)cc2)C(=O)N1)C(=O)O [listing 2 of 2 here] | – | EC50 (Rattus norvegicus [2]): 0.251 nM
20 | 15.8 nM (antagonist) | CC(C)[C@H](NC(=O)[C@@H]1CSSC(C)(C)[C@H](NC(=O)[C@@H](N)CC(=O)O)C(=O)N[C@@H](Cc2ccccc2)C(=O)N[C@@H](Cc2c[nH]c3ccccc23)C(=O)N[C@@H](CCCN)C(=O)N[C@@H](Cc2ccc(O)cc2)C(=O)N1)C(=O)O [listing 1 of 2 here] | – | –
21 | 10 nM (antagonist) | CC(C)[C@H](NC(=O)[C@@H]1CSSC[C@H](NC(=O)[C@@H](N)CC(=O)O)C(=O)N[C@@H](Cc2ccccc2)C(=O)N[C@@H](Cc2c[nH]c3ccccc23)C(=O)N[C@@H](CCCN)C(=O)N[C@@H](Cc2ccc(O)cc2)C(=O)N1)C(=O)O [listing 2 of 2 here] | – | Kb (Urotensin-2 receptor [4]): 50.1 nM (antagonist)
22 | – | CC(C)[C@H](NC(=O)[C@@H]1CSSC(C)(C)[C@H](NC(=O)[C@@H](N)CC(=O)O)C(=O)N[C@@H](Cc2ccccc2)C(=O)N[C@@H](Cc2c[nH]c3ccccc23)C(=O)N[C@@H](CCCN)C(=O)N[C@@H](Cc2ccc(O)cc2)C(=O)N1)C(=O)O [listing 2 of 2 here] | 22 | –
